High-throughput results from PubChem.
In the library only some 2.5% were active in any assay of this set; here they are far more common.
PAD4 FP inh = PAD4 (human) enzyme inhibition. Q9UM07. recombinant PAD4, RCA probe fluorescence polarization. inhibition, % at 6.36 µM. 0.41% of 330,000 active. AID 485272;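 active means percent inhibition above a cutoff equal to the mean of all tested compounds plus 3 SD, cut at about 15% in these data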;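 further: 0% = PAD4 with RCA probe and DMSO and 100% = probe without PAD4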
Target sequence (Q9UM07 whole entry, looked up): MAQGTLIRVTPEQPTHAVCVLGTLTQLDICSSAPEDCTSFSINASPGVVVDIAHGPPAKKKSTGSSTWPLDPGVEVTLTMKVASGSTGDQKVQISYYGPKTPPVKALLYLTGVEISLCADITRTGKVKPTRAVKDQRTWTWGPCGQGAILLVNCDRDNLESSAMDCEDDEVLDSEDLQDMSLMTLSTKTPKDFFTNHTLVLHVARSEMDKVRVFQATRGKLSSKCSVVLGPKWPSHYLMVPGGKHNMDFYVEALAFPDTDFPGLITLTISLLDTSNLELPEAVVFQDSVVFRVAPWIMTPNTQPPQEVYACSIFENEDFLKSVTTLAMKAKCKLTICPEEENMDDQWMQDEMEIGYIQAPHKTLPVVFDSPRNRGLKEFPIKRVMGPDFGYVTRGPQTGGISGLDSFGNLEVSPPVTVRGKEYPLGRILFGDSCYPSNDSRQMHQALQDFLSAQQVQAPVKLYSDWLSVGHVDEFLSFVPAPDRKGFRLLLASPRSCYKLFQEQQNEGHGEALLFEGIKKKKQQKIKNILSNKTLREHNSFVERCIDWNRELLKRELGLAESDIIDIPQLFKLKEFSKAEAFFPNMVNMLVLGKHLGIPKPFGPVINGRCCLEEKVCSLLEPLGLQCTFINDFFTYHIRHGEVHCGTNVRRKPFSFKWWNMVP
E coli Lon inh = inhibits E. coli Lon protease. inhibition, % at 7.94 µM. 0.42% of 360,000 active. purified E. coli Lon protease, fluorescence polarization. P0A9M0; in the data active means inhibition above about 13%, passing the limit was not always enough;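 further: 0% = enzyme with probe and DMSO and 100% = no enzyme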
GSTO1 inh = counter-screen for RBBP9 inhibitors: inhibitors of human GSTO1 | recombinant GSTO1, activity-based probe fluorescence polarization | inhibition, % at 5.96 µM | 1.1% of 300,000 active | AID 1974;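 active means inhibition above the campaign mean inhibition plus 3 SD, cut at about 35% in these data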;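 further: 0% = GSTO1-1 with DMSO and 100% = wells lacking GSTO1-1 enzyme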
TDP2 inh = TDP2 (human) inhibition, absorbance primary screen | O95551 | recombinant TDP2, T5PNP hydrolysis, p-nitrophenol absorbance 415 nm | inhibition, % at 12.8 µM | 0.34% of 370,000 active | AID 720702;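 active means inhibition above the mean of all tested compounds plus 3 SD, set per campaign, cut at about 25% in these data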;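 further: 0% = DMSO with enzyme and 100% = buffer with substrate but no TDP2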
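System – recombinant human TDP2 · Amount – 120 nM TDP2 per well · Buffer or medium – Mg2+-containing Tris-HCl buffer, pH 7.5 · Reagent – T5PNP substrate, 5 mM · Dosing – 12.8 µM single point, 1% DMSO · Incubation – 2 h at 37 °C · Measured by – epi absorbance · Read-out basis – percent inhibition · Benchmarks – high control without enzyme, low control DMSO plus TDP2 · Repeats – singlicate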
PRMT1 inh = blocks human protein arginine methyltransferase 1; Q99873; recombinant PRMT1, activity-based probe fluorescence polarization; inhibition, % at 2.79 µM; 1.3% of 370,000 active; AID 652257;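 active means inhibition above about 21% made by adding two undisclosed values, limit read from the data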
GSTO1 confirm = confirmation of human GSTO1 inhibitors. recombinant GSTO1, probe fluorescence polarization. 54% of 2,400 active. inhibition, % at 5.96 µM. shares compounds with GSTO1 inh;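 active means inhibition above the primary screen's cutoff, its mean inhibition plus 3 SD, cut at about 35% in these data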;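 further: loss of polarization as inhibitors block binding of rhodamine sulfonate ester activity probe; 0% = GSTO1 with DMSO and 100% = wells lacking GSTO1 enzyme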
PAD4 FP conf = PAD4 (human) inhibition, confirmed. AID 488796. 28% of 1,200 active. inhibition, % at 6.36 µM. shares compounds with PAD4 FP inh. recombinant PAD4, RCA probe fluorescence polarization;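 active means mean inhibition across replicates above the hit cutoff set by the earlier primary screen, cut at about 15% in these data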;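 further: inhibitors block active-site labeling by the probe so polarization falls; 0% = PAD4 with probe and DMSO and 100% = probe without PAD4 enzyme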
eLon confirm = E. coli Lon inhibition confirmation | shares compounds with E coli Lon inh | purified E. coli Lon, fluorescence polarization | inhibition, % at 7.94 µM | 31% of 1,400 active | AID 602230; in the data active means inhibition above about 16%;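 further: 0% = enzyme with probe and DMSO and 100% = no enzyme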
TDP2 inh conf = human TDP2 inhibition, confirmation; AID 743263; 22% of 1,100 active; shares compounds with TDP2 inh; recombinant human TDP2, absorbance read-out; inhibition, % at 12.8 µM; in the data active means inhibition above about 25%;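 further: 0% = vehicle with enzyme and 100% = no enzyme buffer only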
Numbers without * were called inactive; / = no result shown; + = active, no number.

SMILES	PAD4 FP inh	E coli Lon inh	GSTO1 inh	TDP2 inh	PRMT1 inh	GSTO1 confirm	PAD4 FP conf	TDP2 inh conf	others
O=C1C=C(Nc2ccccc2O)c2ccccc2C1=O	65*	43*	72*	61*	12	74*	31*	54*	eLon confirm=-2
CN1C2=N[C@@H](c3ccccc3)CC(=O)N2/C(=C\c2ccccc2)[C@H]1c1ccccc1	/	/	/	-13	2	/	/	/
O=C(COc1ccc(C(=O)c2ccc(F)cc2)cc1)NCc1ccc(F)cc1	-1	3	3	0	-2	/	/	/
O=C(NC1(O)C(=O)c2ccccc2C1=O)c1ccc(C(F)(F)F)cc1	40*	0	84*	37*	2	77*	40*	83*
O=S(=O)(Nc1cc2nc3ccccc3nc2n1Cc1ccccc1)c1ccc(Cl)cc1	72*	-104	73*	107*	2	92*	/	93*
CN(C)c1cc(Cl)c2nonc2c1N	40*	5	60*	66*	11	35	-9	54*
CC(CN1CCC(O)CC1)c1ccccc1 (stereo unspecified)	0	-6	0	-17	1	/	/	/
Cc1cc2cc(CN3C(=O)c4ccccc4C3=O)ccc2n1C	16*	25*	3	-2	1	/	7	/	eLon confirm=14
O=[N+]([O-])c1cnc(N2CCCCC2)c([N+](=O)[O-])c1	41*	55*	9	5	9	/	-3	/	eLon confirm=-11
Cc1cc(-n2c(C)cc(C(=O)CSc3nc(N)cc(=O)[nH]3)c2C)no1	-8	-6	2	-9	1	/	/	/
Cn1c(=O)c2[nH]c(SCC(=O)N3CCN(c4cccc(C(F)(F)F)c4)CC3)nc2n(C)c1=O	/	/	/	10	1	/	/	/
CCCC(=O)N(Cc1cc(=O)[nH]c2ccccc12)c1ccccc1OC	-6	10	-4	7	2	/	/	/
COc1ccccc1NC(=O)c1sc2nc(-c3ccco3)ccc2c1N	-8	-21	-1	/	/	/	/	/
CCC(=Nc1ccc(N)cc1)C1=C(O)C(C(=O)OC)C(C)(C)CC1=O (stereo unspecified)	73*	20*	85*	55*	11	6	7	17	eLon confirm=3
O=c1cc(-c2ccccc2)[nH][nH]1	35*	-5	38*	59*	0	2	7	4
O=C(Cn1sc2ccccc2c1=O)NC12CC3CC(CC(C3)C1)C2	16*	16*	2	/	/	/	30*	/	eLon confirm=5
CC(NC(=O)Nc1ccc(O)cc1)(C(F)(F)F)C(F)(F)F	64*	5	44*	28*	14	2	-1	19
COc1ccc(NC(=O)CCCNC(=O)Cn2cnc3sc4c(c3c2=O)CCCC4)c(OC)c1	35*	-17	-3	3	3	/	4	/
CCOc1ccc(C2C3=C(CC(C)(C)CC3=O)N(CC(=O)O)C3=C2C(=O)CC(C)(C)C3)cc1OCC	2	-2	-5	-4	1	/	/	/
COc1ccc(CC2=CC(=O)c3ccccc3C2=O)cc1	-10	11	67*	53*	79*	15	/	17
CC1(C)C=C2C(=NN(c3ccccc3)C(N)=C2C#N)CO1	22*	6	74*	47*	3	88*	56*	53*
COc1ccc(CNS(=O)(=O)c2cc3c(cc2Br)CC(C)N3C(C)=O)cc1 (stereo unspecified)	/	/	/	6	-1	/	/	/
COc1ccccc1CCNC(=O)c1cnn2c(C(F)F)cc(C)nc12	-3	-14	-2	0	2	/	/	/
O=c1cc(-c2ccc(F)cc2)[nH][nH]1	59*	-4	41*	55*	-2	7	-3	8
COc1cccc2c1C(=O)c1ccc3ccccc3c1C2=O	-3	5	10	/	/	/	/	/
SMILES	PAD4 FP inh	E coli Lon inh	GSTO1 inh	TDP2 inh	PRMT1 inh	GSTO1 confirm	PAD4 FP conf	TDP2 inh conf	others
O=C(CN1CCCCCC1)Nc1ccc([N+](=O)[O-])cc1Cl	4	-6	4	-11	3	/	/	/
Cc1cccc(-c2nc(CS(=O)CC(=O)N3CC(C)CC(C)C3)c(C)o2)c1 (stereo unspecified)	-4	0	9	0	2	/	/	/
COc1cc(Cl)c(S(=O)(=O)N2CCCC2)cc1Cl	1	-1	4	-12	-4	/	/	/
CN(C)c1ccc(N2C(=O)CC(Nc3ccc(N4CCOCC4)cc3)C2=O)cc1 (stereo unspecified)	-5	-3	3	1	6	/	/	/
COC(=O)[C@]12C[C@H](CC(=O)N3CCCC3)C(=O)N(CCC3=CCCCC3)C1=C[C@H](C(C)C)O[C@@H]2C1CC1	/	/	/	-1	-1	/	/	/
O=C(CN1CCOCC1)Nc1nc2ccc(Cl)cc2s1	-4	2	3	-4	1	/	/	/
O=C1c2cccc3c(O)ccc(c23)C(=O)N1c1ccc(Cl)cc1	34*	+	18	-4	174*	/	31*	/	eLon confirm=+
O=C(N/N=C/c1ccc(-c2ccccc2[N+](=O)[O-])o1)c1cccnc1	5	1	51*	36*	1	7	/	16
CCOC(=O)C1=C(C)NC(=O)CC1c1ccccc1 (stereo unspecified)	3	-3	7	-14	1	/	/	/
Cc1ccc(NC(=O)c2cccc3c2-c2ccccc2C3=O)c(C)c1	/	/	/	6	0	/	/	/
COc1ccc(/C=C2/C(=O)N(c3ccccc3)N=C2C)cc1Br	43*	-19	58*	70*	4	19	/	27*
COC(=O)c1ccc(N2C(=O)CC(SCCN)C2=O)cc1 (stereo unspecified)	-4	-9	-1	-1	11	/	/	/
CC(=O)N1CCn2c3c(c(=O)c4cc(C)ccc42)CCC31 (stereo unspecified)	46*	1	73*	34*	5	57*	-3	50*
Cn1c(SCCC#N)nnc1-c1ccc(F)cc1	1	-3	7	/	/	/	/	/
O=C(Cc1ccccc1)NC1(O)C(=O)c2ccccc2C1=O	9	-2	72*	64*	-2	75*	/	62*
CCCCC(=Nc1ccc(N)cc1)C1=C(O)C(C(=O)OC)C(C)(C)CC1=O (stereo unspecified)	75*	5	86*	60*	17	3	2	17
